Measurements taken from ChEMBL document CHEMBL4373687, “Introducing nitrogen atoms to amidoalkylindoles: potent and selective cannabinoid type 2 receptor agonists with improved aqueous solubility” (Medchemcomm, 2019).

Target: T1, Cannabinoid receptor 1 (Homo sapiens, UniProt P21554)
Test: Agonist activity at human CB1-receptor expressed in CHO-K1 cells coexpressing G-alpha16 by Fluo-4-AM dye based calcium mobilization assay
Format: cell-based
Conditions: read-out: EC50; call rule not given here

T1 sequence (P21554 whole entry): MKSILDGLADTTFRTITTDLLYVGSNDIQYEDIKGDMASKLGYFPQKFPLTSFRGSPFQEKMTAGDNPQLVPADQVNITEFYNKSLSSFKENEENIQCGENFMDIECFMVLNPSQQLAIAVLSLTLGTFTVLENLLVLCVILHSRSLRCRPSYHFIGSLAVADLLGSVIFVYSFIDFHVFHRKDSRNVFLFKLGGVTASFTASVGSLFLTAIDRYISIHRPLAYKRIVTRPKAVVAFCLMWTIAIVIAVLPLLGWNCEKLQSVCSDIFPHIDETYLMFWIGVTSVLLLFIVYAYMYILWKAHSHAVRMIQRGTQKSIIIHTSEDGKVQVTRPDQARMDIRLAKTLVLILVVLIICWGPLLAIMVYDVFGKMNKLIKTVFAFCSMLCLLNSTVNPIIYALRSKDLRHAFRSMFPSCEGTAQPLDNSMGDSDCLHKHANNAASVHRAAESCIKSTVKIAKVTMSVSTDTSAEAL

SMILES	EC50
O=C(NC12CC3CC(CC(C3)C1)C2)c1nn(CCN2CCOCC2)c2ccccc12	300 nM
CCCCCn1cc(C(=O)NC23CC4CC(CC(C4)C2)C3)c2ncccc21	180 nM
CCCCCn1cc(C(=O)NC23CC4CC(CC(C4)C2)C3)c2cnccc21	2100 nM
CCCCCn1nc(C(=O)NC23CC4CC(CC(C4)C2)C3)c2ccccc21	38 nM
O=C(NC12CC3CC(CC(C3)C1)C2)c1cc2cccnc2n1CCN1CCOCC1	650 nM

Target: T1, Cannabinoid receptor 1
Test: Agonist activity at human CB1-receptor expressed in CHO-K1 cells coexpressing G-alpha16 assessed as maximum efficacy by Fluo-4-AM dye based calcium mobilization assay relative to CP55940
Format: cell-based
Conditions: not given
Summary of the method: (§1)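 CHO-K1 cells stably co-expressing Gα16 and human CB1 or CB2, seeded 24 h. Loaded with 2 μM fluo-4 AM in HBSS (with sulfinpyrazone, pH 7.4) at 37 °C for 45 min. Compound added and calcium fluorescence recorded (ex 485/em 525 nm). CP55940 positive control, DMSO negative control. Compounds with >50% activation at 10 μM got eight-point curves in triplicate, sigmoidal fit for EC50.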

SMILES	Emax
O=C(NC12CC3CC(CC(C3)C1)C2)c1nn(CCN2CCOCC2)c2ccccc12	109%
CCCCCn1cc(C(=O)NC23CC4CC(CC(C4)C2)C3)c2ncccc21	48.2%
CCCCCn1cc(C(=O)NC23CC4CC(CC(C4)C2)C3)c2cnccc21	41%
CCCCCn1nc(C(=O)NC23CC4CC(CC(C4)C2)C3)c2ccccc21	99.6%
O=C(NC12CC3CC(CC(C3)C1)C2)c1cc2cccnc2n1CCN1CCOCC1	88.4%

Target: T2, Cannabinoid receptor 2 (Homo sapiens, UniProt P34972)
T2 sequence (P34972 whole entry): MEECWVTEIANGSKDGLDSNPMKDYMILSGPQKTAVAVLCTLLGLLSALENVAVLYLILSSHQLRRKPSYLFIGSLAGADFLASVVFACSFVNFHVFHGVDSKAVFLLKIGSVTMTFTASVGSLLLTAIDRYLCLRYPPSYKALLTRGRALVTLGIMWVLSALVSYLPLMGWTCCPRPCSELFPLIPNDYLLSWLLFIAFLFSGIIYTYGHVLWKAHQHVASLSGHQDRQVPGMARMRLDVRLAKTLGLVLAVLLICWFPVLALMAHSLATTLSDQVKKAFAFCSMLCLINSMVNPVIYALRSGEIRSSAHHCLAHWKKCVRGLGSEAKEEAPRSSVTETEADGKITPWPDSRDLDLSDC
Test: Agonist activity at human CB2-receptor expressed in CHO-K1 cells coexpressing G-alpha16 by Fluo-4-AM dye based calcium mobilization assay
Format: functional, cell-based
Conditions: cho-k1

SMILES	EC50
CCCCCn1cc(C(=O)NC23CC4CC(CC(C4)C2)C3)c2ncccc21	Not Active
CCCCCn1cc(C(=O)NC23CC4CC(CC(C4)C2)C3)c2cnccc21	Not Active
O=C(NC12CC3CC(CC(C3)C1)C2)c1cc2cccnc2n1CCN1CCOCC1	Not Active

Same assay, conditions: read-out: EC50

SMILES	EC50
O=C(NC12CC3CC(CC(C3)C1)C2)c1nn(CCN2CCOCC2)c2ccccc12	58 nM
CCCCCn1nc(C(=O)NC23CC4CC(CC(C4)C2)C3)c2ccccc21	92 nM

Target: T2, Cannabinoid receptor 2
Test: Agonist activity at human CB2-receptor expressed in CHO-K1 cells coexpressing G-alpha16 assessed as maximum efficacy by Fluo-4-AM dye based calcium mobilization assay relative to CP55940
Format: functional, cell-based
Conditions: not given
Summary of the method: as §1

SMILES	Emax
O=C(NC12CC3CC(CC(C3)C1)C2)c1nn(CCN2CCOCC2)c2ccccc12	85.3%
CCCCCn1nc(C(=O)NC23CC4CC(CC(C4)C2)C3)c2ccccc21	58.5%

Target: T1, Cannabinoid receptor 1
Test: Antagonist activity at human CB1-receptor expressed in CHO-K1 cells coexpressing G-alpha16 pre-incubated for 10 mins and later treated with 100 nM CB-receptor agonist, CP55940 by Fluo-4-AM dye based calcium mobilization assay
Format: cell-based
Conditions: not given
Summary of the method: (§2)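 CHO-K1 cells stably co-expressing Gα16 and human CB1 or CB2, loaded with 2 μM fluo-4 AM in HBSS pH 7.4 at 37 °C for 45 min. Pre-incubated with compound for 10 min at room temperature, then CP55940 added at 100 nM. Peak calcium read over 60 s (ex 485/em 525 nm). Rimonabant positive control. Actives got eight-point curves in triplicate, sigmoidal fit for IC50.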

SMILES	IC50
O=C(NC12CC3CC(CC(C3)C1)C2)c1nn(CCN2CCOCC2)c2ccccc12	Not Active
CCCCCn1cc(C(=O)NC23CC4CC(CC(C4)C2)C3)c2ncccc21	Not Active
CCCCCn1cc(C(=O)NC23CC4CC(CC(C4)C2)C3)c2cnccc21	Not Active
CCCCCn1nc(C(=O)NC23CC4CC(CC(C4)C2)C3)c2ccccc21	Not Active
O=C(NC12CC3CC(CC(C3)C1)C2)c1cc2cccnc2n1CCN1CCOCC1	Not Active

Target: T2, Cannabinoid receptor 2
Test: Antagonist activity at human CB2-receptor expressed in CHO-K1 cells coexpressing G-alpha16 pre-incubated for 10 mins and later treated with 100 nM CB-receptor agonist, CP55940 by Fluo-4-AM dye based calcium mobilization assay
Format: functional, cell-based
Conditions: cho-k1
Summary of the method: as §2

SMILES	IC50
O=C(NC12CC3CC(CC(C3)C1)C2)c1nn(CCN2CCOCC2)c2ccccc12	Not Active
CCCCCn1nc(C(=O)NC23CC4CC(CC(C4)C2)C3)c2ccccc21	Not Active

Same assay, conditions: read-out: IC50

SMILES	IC50
CCCCCn1cc(C(=O)NC23CC4CC(CC(C4)C2)C3)c2ncccc21	12 nM
CCCCCn1cc(C(=O)NC23CC4CC(CC(C4)C2)C3)c2cnccc21	260 nM
O=C(NC12CC3CC(CC(C3)C1)C2)c1cc2cccnc2n1CCN1CCOCC1	78 nM

Tested on: not listed separately
Test: Kinetic aqueous solubility of compound in phosphate-buffer containing 1% DMSO ultrasonicated for 10 mins at pH 7.4 measured using 80-95% methanol in water as gradient for 19 mins by HPLC analysis
Format: physicochemical
Conditions: pH 7.4, 10 min
Summary of the method: (§3)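 Kinetic solubility: 10 mM DMSO stock diluted into 10 mM phosphate buffer pH 7.4 or 1.4 (final 1% DMSO), sonicated 10 min at room temperature, filtered 0.22 μm. Quantified by C18 HPLC against a standard curve. Gradient 80–95% methanol/water with trifluoroacetic acid over 19 min at 1.2 mL/min. n = 3.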

SMILES	Kinetic_solubility	log(Kinetic_solubility)
O=C(NC12CC3CC(CC(C3)C1)C2)c1cc2ccccc2n1CCCCO	23.71 uM/L	-4.63

Tested on: not listed separately
Test: Kinetic aqueous solubility of compound in phosphate-buffer containing 1% DMSO ultrasonicated for 10 mins at pH 1.4 measured using 80-95% methanol in water as gradient for 19 mins by HPLC analysis
Format: physicochemical
Conditions: pH 1.4, 10 min
Summary of the method: as §3

SMILES	Kinetic_solubility	log(Kinetic_solubility)
O=C(NC12CC3CC(CC(C3)C1)C2)c1cc2ccccc2n1CCCCO	16.77 uM/L	-4.78

Target: T1, Cannabinoid receptor 1
Test: Agonist activity at human CB1-receptor expressed in CHO-K1 cells coexpressing G-alpha16 at 10 uM by Fluo-4-AM dye based calcium mobilization assay
Format: cell-based
Conditions: cho-k1, 10 µM
Summary of the method: as §1

SMILES	Activity
O=C(NC12CC3CC(CC(C3)C1)C2)c1nn(CCN2CCOCC2)c2ccccc12	> 50%
CCCCCn1cc(C(=O)NC23CC4CC(CC(C4)C2)C3)c2ncccc21	> 50%
CCCCCn1cc(C(=O)NC23CC4CC(CC(C4)C2)C3)c2cnccc21	> 50%
CCCCCn1nc(C(=O)NC23CC4CC(CC(C4)C2)C3)c2ccccc21	> 50%
O=C(NC12CC3CC(CC(C3)C1)C2)c1cc2cccnc2n1CCN1CCOCC1	> 50%

Target: T2, Cannabinoid receptor 2
Test: Agonist activity at human CB2-receptor expressed in CHO-K1 cells coexpressing G-alpha16 at 10 uM by Fluo-4-AM dye based calcium mobilization assay
Format: functional, cell-based
Conditions: not given
Summary of the method: as §1

SMILES	Activity
O=C(NC12CC3CC(CC(C3)C1)C2)c1nn(CCN2CCOCC2)c2ccccc12	> 50%
CCCCCn1cc(C(=O)NC23CC4CC(CC(C4)C2)C3)c2ncccc21	< 50%
CCCCCn1cc(C(=O)NC23CC4CC(CC(C4)C2)C3)c2cnccc21	< 50%
CCCCCn1nc(C(=O)NC23CC4CC(CC(C4)C2)C3)c2ccccc21	> 50%
O=C(NC12CC3CC(CC(C3)C1)C2)c1cc2cccnc2n1CCN1CCOCC1	< 50%

Target: T2, Cannabinoid receptor 2
Test: Antagonist activity at human CB2-receptor expressed in CHO-K1 cells coexpressing G-alpha16 at 10 uM pre-incubated for 10 mins and later treated with 100 nM CB-receptor agonist, CP55940 by Fluo-4-AM dye based calcium mobilization assay
Format: functional, cell-based
Conditions: not given
Summary of the method: as §2

SMILES	inhibition
O=C(NC12CC3CC(CC(C3)C1)C2)c1nn(CCN2CCOCC2)c2ccccc12	< 50%
CCCCCn1cc(C(=O)NC23CC4CC(CC(C4)C2)C3)c2ncccc21	> 50%
CCCCCn1cc(C(=O)NC23CC4CC(CC(C4)C2)C3)c2cnccc21	> 50%
CCCCCn1nc(C(=O)NC23CC4CC(CC(C4)C2)C3)c2ccccc21	< 50%
O=C(NC12CC3CC(CC(C3)C1)C2)c1cc2cccnc2n1CCN1CCOCC1	> 50%

Target: T1, Cannabinoid receptor 1
Test: Antagonist activity at human CB1-receptor expressed in CHO-K1 cells coexpressing G-alpha16 at 10 uM pre-incubated for 10 mins and later treated with 100 nM CB-receptor agonist, CP55940 by Fluo-4-AM dye based calcium mobilization assay
Format: cell-based
Conditions: not given
Summary of the method: as §2

SMILES	inhibition at 10 µM
O=C(NC12CC3CC(CC(C3)C1)C2)c1nn(CCN2CCOCC2)c2ccccc12	< 50%
CCCCCn1cc(C(=O)NC23CC4CC(CC(C4)C2)C3)c2ncccc21	< 50%
CCCCCn1cc(C(=O)NC23CC4CC(CC(C4)C2)C3)c2cnccc21	< 50%
CCCCCn1nc(C(=O)NC23CC4CC(CC(C4)C2)C3)c2ccccc21	< 50%
O=C(NC12CC3CC(CC(C3)C1)C2)c1cc2cccnc2n1CCN1CCOCC1	< 50%
